Laboratory results taken from ChEMBL document CHEMBL2177092, “Phosphoramidate ProTides of the anticancer agent FUDR successfully deliver the preformed bioactive monophosphate in cells and confer advantage over the parent nucleoside” (J Med Chem, 2011).

Columns and labels:
HeLa [1] = test: Cytostatic activity against human HeLa cells […] by cell counting; assay type: functional, cell-based
CCRF-CEM [2] = test: Cytostatic activity against ENT1 transporter-deficient human CEM cells after 72 hrs by cell counting; assay type: functional, cell-based
Outline: (§1)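 Suspension leukemia cells in DMEM with 10% FBS, 10 mM Hepes and 1 mM sodium pyruvate at 37 °C under 5% CO2. Seeded at 60 000 cells/well with graded compound levels. Grown 48 h (L1210) or 72 h (CEM), then counted by Coulter counter. […] Mean ± SD of two to four independent experiments.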

CCRF-CEM [3] = test: Ratio of IC50 for human CEM cells expressing human ENT1 transporter in presence of dipyridamole to IC50 for human CEM cells expressing human ENT1 transporter; assay type: functional
Outline: (§2)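 Human T-lymphocyte CEM cells with (CEM/hEnt-1) or lacking (CEM/hEnt-0) the hENT1 transporter were seeded at 60 000 cells/well with graded compound concentrations. Transporter-inhibition runs added dipyridamole (10 μM) or NBMPR (10 μM) to CEM/hEnt-1 cells. […] Ratios are formed against untreated CEM/hEnt-1 IC50. Mean of 2–4 experiments.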

CCRF-CEM [4] = test: Cytostatic activity against human CEM cells expressing human ENT1 transporter after 72 hrs by cell counting; assay type: functional, cell-based; outline: as §1
CCRF-CEM [5] = test: Cytostatic activity against human CEM cells expressing human ENT1 transporter after 72 hrs by cell counting in presence of NBMPR; assay type: functional, cell-based
Outline: (§3)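 CEM/hEnt-1 cells with 10 μM dipyridamole or 10 μM NBMPR added alongside graded compound levels, in DMEM with 10% FBS, 10 mM Hepes and 1 mM sodium pyruvate at 37 °C under 5% CO2. Seeded at 60 000 cells/well, counted by Coulter counter after 3 days.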

CCRF-CEM [6] = test: Cytostatic activity against human CEM/0 cells after 72 hrs by cell counting; assay type: functional, cell-based; outline: as §1
L1210 [7] = test: Ratio of IC50 for Mycoplasma hyorhinis-infected mouse L1210 cells to IC50 for mouse L1210/0 cells after 48 hrs by cell counting; assay type: functional
Outline: (§4)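 Murine L1210/0 cells were compared with L1210/TK cells, selected for resistance to 5-bromo-2'-dUrd, and with L1210.Hyor cells, chronically infected with Mycoplasma hyorhinis. Cells were grown in DMEM with 10% FBS, 10 mM Hepes and 1 mM pyruvate at 37 °C and 5% CO2, then seeded at 60 000 cells/well with compound. They were Coulter-counted after 48 h. […] Mean of 2–4 experiments.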

CCRF-CEM [8] = test: Cytostatic activity against human CEM cells expressing human ENT1 transporter after 72 hrs by cell counting in presence of dipyridamole; assay type: functional, cell-based; outline: as §3
CCRF-CEM [9] = test: Ratio of IC50 for ENT1 transporter-deficient human CEM cells to IC50 for human CEM cells expressing human ENT1 transporter after 72 hrs by cell counting; assay type: functional; outline: as §2
CCRF-CEM [10] = test: Ratio of IC50 for human CEM cells expressing human ENT1 transporter in presence of NBMPR to IC50 for human CEM cells expressing human ENT1 transporter; assay type: functional; outline: as §2
CCRF-CEM [11] = test: Cytostatic activity against thymidine-kinase deficient human CEM cells after 72 hrs by cell counting; assay type: functional, cell-based
Outline: (§5)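 Suspension leukemia cells in DMEM with 10% FBS, 10 mM Hepes and 1 mM sodium pyruvate at 37 °C under 5% CO2. Seeded at 60 000 cells/well with graded compound levels. Grown 48 h (L1210) or 72 h (CEM), then counted by Coulter counter. Mean ± SD of two to four independent experiments.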

[12] = Cytostatic activity against mouse L1210/0 cells after 48 hrs by cell counting; assay type: functional, cell-based; conditions: L1210/0, 48 h; outline: as §5
L1210 [13] = test: Ratio of IC50 for thymidine-kinase deficient mouse L1210 cells to IC50 for mouse L1210/0 cells after 48 hrs by cell counting; assay type: functional; outline: as §4
[14] = Ratio of 5-FU IC50 to compound IC50 for mouse L1210/0 cells after 48 hrs by cell counting; assay type: functional
L1210 [15] = test: Cytostatic activity against Mycoplasma hyorhinis-infected mouse L1210 cells after 48 hrs by cell counting; assay type: functional, cell-based; conditions: L1210, 48 h; outline: as §5
HeLa [16] = test: Cytostatic activity against thymidine-kinase deficient human HeLa cells […]; assay type: functional, cell-based
L1210 [17] = test: Cytostatic activity against thymidine-kinase deficient mouse L1210 cells after 48 hrs by cell counting; assay type: functional, cell-based; conditions: L1210, 48 h; outline: as §5
[18] = Stability of the compound in potassium phosphate buffer at pH 7.4 assessed as E.coli thymidine phosphorylase-mediated release of 5-FU after 5 mins by [19F] NMR spectroscopy; assay type: ADME; conditions: pH 7.4, 5 min
Outline: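 Compound (6.0 mg) in methanol-d4 plus 300 mM potassium phosphate buffer pH 7.4. […] 19F NMR recorded at 5 min, 14 h and 72 h at 25 °C, with 5-FU identified by its signal near δF 169.50 ppm.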

[19] = Drug metabolism in DMSO/D2O assessed as metabolite 5-Fluoro-2'-deoxyuridine-5'-O-[1-naphthyl(L-alaninyl)]phosphate formation at 5 mg measured after 6 hrs 45 mins by [31P]NMR spectroscopy in presence of human serum; assay type: ADME
Outline: (§6)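 Compound (5.0 mg) dissolved in DMSO plus D2O and a control 31P NMR spectrum taken at 37 °C. Previously defrosted human serum then added. Spectra taken every 15 min over 14 h at 37 °C and processed by Lorentz-Gauss deconvolution. Parent and metabolite peaks were tracked by chemical shift.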

[20] = Drug metabolism in DMSO/D2O assessed as metabolite 5-Fluoro-2'deoxyuridine 5'-O-[(L-Alaninyl)]phosphate formation at 5 mg measured after 11 hrs 30 mins by [31P]NMR spectroscopy in presence of human serum; assay type: ADME; outline: as §6
[21] = Stability in DMSO/D2O assessed as parent compound at 5 mg measured after 13 hrs 30 mins by [31P]NMR spectroscopy in presence of human serum; assay type: ADME; conditions: read-out: Stability; outline: as §6
[22] = Drug metabolism in Trizma buffer at pH 7.6 assessed as metabolite 5-Fluoro-2'deoxyuridine 5'-O-[(L-Alaninyl)]phosphate formation at 3 mg measured after 45 mins by [31P]NMR spectroscopy in presence of carboxypeptidase Y; assay type: physicochemical; conditions: pH 7.6, 0.75 h
Outline: (§7)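 Compound (3.0 mg) in acetone-d6 with Trizma buffer pH 7.6. A control 31P NMR spectrum (202 MHz) was taken at 25 °C, then defrosted carboxypeptidase Y (0.1 mg in Trizma) added. Spectra recorded every 7 min over 14 h at 25 °C to follow conversion to metabolites. Half-life was estimated from these spectra.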

[23] = Drug metabolism in Trizma buffer at pH 7.6 assessed as metabolite 5-Fluoro-2'-deoxyuridine-5'-O-[1-naphthyl(L-alaninyl)]phosphate formation at 3 mg measured every 7 mins over 14 hrs by [31P]NMR spectroscopy in presence of carboxypeptidase Y; assay type: physicochemical; conditions: pH 7.6, 14 h; outline: as §7
[24] = Half life in Trizma buffer at pH 7.6 at 3 mg by [31P]NMR spectroscopy in presence of carboxypeptidase Y; assay type: physicochemical; conditions: yeast (Saccharomyces cerevisiae); outline: as §7

SMILES | IC50 (HeLa [1]) [µM] | IC50 (CCRF-CEM [2]) [µM] | Ratio IC50 (CCRF-CEM [3]) | IC50 (CCRF-CEM [4]) [µM] | IC50 (CCRF-CEM [5]) [µM] | IC50 (CCRF-CEM [6]) [µM] | Ratio IC50 (L1210 [7]) | IC50 (CCRF-CEM [8]) [µM] | Ratio IC50 (CCRF-CEM [9]) | Ratio IC50 (CCRF-CEM [10]) | IC50 (CCRF-CEM [11]) [µM] | IC50 [12] [µM] | IC50 (L1210 [15]) [µM] | IC50 (HeLa [16]) [µM] | IC50 (L1210 [17]) [µM] | other results
C[C@H](NP(=O)(OC[C@H]1O[C@@H](n2cc(F)c(=O)[nH]c2=O)C[C@@H]1O)Oc1cccc2ccccc12)C(=O)OCc1ccccc1 (mixture of isomers) [FOSIFLOXURIDINE NAFALBENAMIDE] | 0.065 | 0.6 | 2 | 0.05 | 0.26 | 0.068 | 2.27 | 0.13 | 7 | 2 | 0.31 | 0.011 | 0.025 | 2.5 | 0.045 | Ratio IC50 (L1210 [13]): 5; Ratio IC50 [14]: 30
O=c1[nH]c(=O)n([C@H]2C[C@H](O)[C@@H](CO)O2)cc1F [FLOXURIDINE] | 0.05 | 2.5 |  | 0.04 | 0.8 | 0.022 |  |  |  |  |  |  |  |  |  | Stability [18]: Unstable
CCOC(=O)C(C)(C)NP(=O)(OC[C@H]1O[C@@H](n2cc(F)c(=O)[nH]c2=O)C[C@@H]1O)Oc1cccc2ccccc12 (mixture of isomers) | 0.2 | 1.4 | 2 | 0.21 | 0.62 | 0.36 | 3 | 0.52 | 7 | 2 | 6.9 | 0.056 | 0.17 | 3.2 | 0.82 | 
O=c1[nH]c(=O)n([C@H]2C[C@H](O)[C@@H](COP(=O)(O)O)O2)cc1F [5-FLUORODEOXYURIDYLATE] |  | 3.6 | 20 | 0.05 | 1.06 |  |  | 1.74 | 72 | 20 |  |  |  |  |  | 
O=c1[nH]cc(F)c(=O)[nH]1 [FLUOROURACIL] |  |  |  |  |  |  |  |  |  |  | 12 |  |  | 0.23 | 0.32 | Stability [18]: Unstable
CC(C)(NP(=O)(OC[C@H]1O[C@@H](n2cc(F)c(=O)[nH]c2=O)C[C@@H]1O)Oc1cccc2ccccc12)C(=O)OCc1ccccc1 (mixture of isomers) | 0.078 | 0.4 | 2 | 0.05 | 0.28 | 0.16 | 2.4 | 0.16 | 7 | 2 | 2.4 | 0.019 | 0.045 | 3.1 | 0.13 | 
CCCCCOC(=O)[C@H](CCSC)NP(=O)(OC[C@H]1O[C@@H](n2cc(F)c(=O)[nH]c2=O)C[C@@H]1O)Oc1ccccc1 (mixture of isomers) | 0.15 |  |  |  |  | 0.35 | 3.2 |  |  |  | 13 | 0.13 | 0.41 | 7.1 | 2.2 | 
CCOC(=O)[C@H](C)NP(=O)(OC[C@H]1O[C@@H](n2cc(F)c(=O)[nH]c2=O)C[C@@H]1O)Oc1cccc2ccccc12 (mixture of isomers) | 0.22 |  |  |  |  | 0.25 | 3.4 |  |  |  | 1.6 | 0.028 | 0.095 | 2.8 | 0.36 | Drug metabolism [19]: Active; Drug metabolism [20]: Active; remaining at 13.5 h [21]: 96%
C[C@H](NP(=O)(OC[C@H]1O[C@@H](n2cc(F)c(=O)[nH]c2=O)C[C@@H]1O)Oc1cccc2ccccc12)C(=O)OC1CCC1 (mixture of isomers) | 0.069 |  |  |  |  | 0.073 | 2.2 |  |  |  | 1.5 | 0.011 | 0.024 | 1.5 | 0.088 | 
CCOC(=O)C(C)(C)NP(=O)(OC[C@H]1O[C@@H](n2cc(F)c(=O)[nH]c2=O)C[C@@H]1O)Oc1ccccc1 (mixture of isomers) | 0.59 | 5.8 | 2 | 0.37 | 2.56 | 0.65 | 8.7 | 2.35 | 7 | 2 | 22 | 0.03 | 0.26 | 17 | 4.6 | 
CCCCCOC(=O)[C@H](C)NP(=O)(OC[C@H]1O[C@@H](n2cc(F)c(=O)[nH]c2=O)C[C@@H]1O)Oc1cccc2ccccc12 (mixture of isomers) | 0.029 |  |  |  |  | 0.015 | 2.9 |  |  |  | 0.28 | 0.0021 | 0.006 | 0.44 | 0.13 | Drug metabolism [22]: Active; Ratio IC50 (L1210 [13]): 40; Ratio IC50 [14]: 100; Drug metabolism [23]: Active; half-life [24]: < 5 min
C[C@H](NP(=O)(OC[C@H]1O[C@@H](n2cc(F)c(=O)[nH]c2=O)C[C@@H]1O)Oc1cccc2ccccc12)C(=O)OCC(C)(C)C (mixture of isomers) | 0.7 |  |  |  |  | 0.49 | 1.9 |  |  |  | 6.7 | 0.093 | 0.18 | 32 | 1.2 | 
CC(C)(NP(=O)(OC[C@H]1O[C@@H](n2cc(F)c(=O)[nH]c2=O)C[C@@H]1O)Oc1ccccc1)C(=O)OCc1ccccc1 (mixture of isomers) | 0.24 | 1.2 | 2 | 0.17 | 0.61 | 0.23 | 0.69 | 0.26 | 7 | 2 | 4.8 | 0.029 | 0.02 | 3.7 | 0.18 | 
CC(C)C[C@H](NP(=O)(OC[C@H]1O[C@@H](n2cc(F)c(=O)[nH]c2=O)C[C@@H]1O)Oc1ccccc1)C(=O)OCc1ccccc1 (mixture of isomers) | 0.067 |  |  |  |  | 0.24 | 3.2 |  |  |  | 16 | 0.054 | 0.17 | 5.6 | 2 | 
CCOC(=O)[C@@H](NP(=O)(OC[C@H]1O[C@@H](n2cc(F)c(=O)[nH]c2=O)C[C@@H]1O)Oc1ccccc1)C(C)C (mixture of isomers) | 1.2 |  |  |  |  | 1 | 22 |  |  |  | > 250 | 0.2 | 4.4 | 27 | 42 | 
